In ChEMBL document CHEMBL4261484, “Design, synthesis and anticonvulsant-analgesic activity of new N-[(phenoxy)alkyl]- and N-[(phenoxy)ethoxyethyl]aminoalkanols” (Medchemcomm, 2017):
Active and inactive are the calls of the source.

How the values were obtained:
Mus musculus [1] = assay: Neurotoxicity in mouse assessed as motor impairment by measuring time of escaping from chimney at 27 mg/kg, ip measured for 60 secs (reference value: 8.87 +/- 1.79 secs); format: toxicity, organism-based; conditions: in vivo, 1 min
In short: (§1)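 Mice dosed ip; trained, selected animals placed in a horizontal tube 25 cm long and 2.5 cm in diameter, then tube reversed so mice must climb out backward. Read-outs: escape time (s) ± SEM and % animals losing coordination versus control. Unpaired t test.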

Mus musculus [2] = assay: Anticonvulsant activity in ip dosed mouse assessed as protection against maximal electroshock-induced seizures; format: functional
In short: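 Mice were dosed ip. Maximal seizures were induced by auricular electrodes (25 mA, 500 V, 50 Hz, 0.2 s). Absence of hind-limb tonic extension counted as protection. […] Motor impairment was scored on a 10 rpm rotarod, giving TD50 the same way.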

Mus musculus [3] = assay: Anticonvulsant activity in mouse assessed as protection against subcutaneous pentylenetetrazole-induced seizures by measuring latency time of tonic seizures at 100 mg/kg, ip measured for 30 mins post pentylenetetrazole challenge at 0.5 hrs after compound dosing (reference value: 562.8 to 614.9 secs); format: functional
Mus musculus [4] = assay: Anticonvulsant activity in mouse assessed as protection against subcutaneous pentylenetetrazole-induced seizures at 30 mg/kg, ip measured for 30 mins post pentylenetetrazole challenge at 0.5 hrs after compound dosing relative to control; format: functional
[5] = Neurotoxicity in ip dosed mouse assessed as motor impairment measured for one min by rotarod test; format: toxicity, organism-based; conditions: in vivo
In short: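 Mice trained on an accelerating rotarod, then tested at least 24 h later after ip pretreatment, on a rod turning at 10 rpm. Neurotoxicity was scored as failure to stay on the rod for one minute. Read-out is mice impaired over mice tested.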

HepG2 [6] = assay: Cytotoxicity against human HepG2 cells assessed as effect on cell viability at 10 to 250 uM after 24 hrs by neutral red assay; format: cell-based; conditions: hepg2, 24 h
In short: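 HepG2 cells seeded at 5 × 10^4 per well, then after 24 h given medium with 10–250 μM for 24 h. Viability by neutral red staining, OD 570 nm. Results are % of control ± SEM, three independent experiments.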

Mus musculus [7] = assay: Anticonvulsant activity in mouse assessed as protection against maximal electroshock-induced seizures at 100 mg/kg, ip; format: functional, organism-based
In short: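 Mice dosed ip; maximal seizures induced by auricular electroshock (25 mA, 500 V, 50 Hz, 0.2 s). Endpoint: hind-limb tonic extension; animals without it scored protected. Read-out is number protected over number tested.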

Mus musculus [8] = assay: Anticonvulsant activity in mouse assessed as current strength required to induce tonic hind-limb extension in 50% of the animals at 10 mg/kg, ip by maximal electroshock seizure threshold test (reference value: 6.05 to 8.13 mA); format: functional
Mus musculus [9] = assay: Toxicity in mouse assessed as effect on spontaneous activity at 27 mg/kg, ip measured for 30 mins by photoresistor actometer relative to control; format: organism-based; conditions: in vivo, 0.5 h
In short: (§2)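 Mice dosed ip; locomotor activity by photoresistor actometers counting light-beam interruptions. Each mouse was habituated 30 min in a cage, then crossings were counted over a 30 min session. Data are mean ± SEM and % change vs control; unpaired t test.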

Mus musculus [10] = assay: Analgesic activity in mouse assessed as decrease in time of paw licking during phase 2 at 27 mg/kg, ip measured for 15 to 30 mins by formalin test relative to control; format: functional; set-up: scale not given: the % may be the effect or the level left
In short: (§3)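 Formalin test in mice: 20 μL of 5% formalin injected intraplantarly into the right hind paw. Each mouse was observed alone in a glass beaker for 30 min. Time (s) spent licking or biting the injected paw was recorded at 0–5 min (acute phase) and 15–30 min (inflammatory phase).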

Mus musculus [11] = assay: Toxicity in mouse at 30 mg/kg, ip measured during maximal electroshock seizure test; format: organism-based; conditions: in vivo
HepG2 [12] = assay: Cytotoxicity against human HepG2 cells assessed as effect on cell viability at 10 to 250 uM after 24 hrs by MTT assay; format: cell-based; conditions: hepg2, 24 h
In short: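 HepG2 cells grown in MEM with 10% FBS (37 °C, 5% CO2) and seeded at 1 × 10^4. After overnight culture, exposed to 10–250 μM for 24 h. MTT for 3 h, formazan dissolved, OD 570 nm. Viability is % of control ± SEM from three independent experiments.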

Mus musculus [13] = assay: Toxicity in mouse at 100 mg/kg, ip measured during maximal electroshock seizure test; format: organism-based; conditions: in vivo
[14] = Protection index, ratio of TD50 for neurotoxicity in ip dosed mouse by rotarod test to ED50 for anticonvulsant activity in mouse by maximal electroshock seizure test; format: toxicity, organism-based; conditions: in vivo, read-out: Ratio TD50/ED50
Mus musculus [15] = assay: Anticonvulsant activity in mouse assessed as increase in electroconvulsive threshold at 10 mg/kg, ip by maximal electroshock seizure threshold test relative to control; format: functional
Mus musculus [16] = assay: Anticonvulsant activity in mouse assessed as protection against subcutaneous pentylenetetrazole-induced seizures at 100 mg/kg, ip measured for 30 mins post pentylenetetrazole challenge at 0.5 hrs after compound dosing relative to control; format: functional
Mus musculus [17] = assay: Analgesic activity in mouse assessed as time of paw licking during phase 1 at 27 mg/kg, ip measured for 5 mins by formalin test (reference value: 43.89 +/- 6.64 secs); format: functional; in short: as §3
Mus musculus [18] = assay: Toxicity in mouse at 25 mg/kg, ip measured during maximal electroshock seizure test; format: organism-based; conditions: in vivo
Mus musculus [19] = assay: Neurotoxicity in mouse assessed as motor impairment by measuring loss of coordination at 27 mg/kg, ip measured for 60 secs by chimney test relative to control; format: toxicity, organism-based; conditions: in vivo, 1 min; in short: as §1
[20] = Cytotoxicity against mouse CRL-2541 cells assessed as effect on cell viability at 10 to 250 uM after 24 hrs by MTT assay; format: cell-based
Mus musculus [21] = assay: Anticonvulsant activity in mouse assessed as protection against subcutaneous pentylenetetrazole-induced seizures by measuring latency time of tonic seizures at 30 mg/kg, ip measured for 30 mins post pentylenetetrazole challenge at 0.5 hrs after compound dosing (reference value: 562.8 to 614.9 secs); format: functional
Mus musculus [22] = assay: Toxicity in mouse at 20 mg/kg, ip measured during maximal electroshock seizure test; format: organism-based; conditions: in vivo
Mus musculus [23] = assay: Neurotoxicity in mouse assessed as motor impairment by measuring loss of coordination at 24 mg/kg, ip measured for 60 secs by chimney test relative to control; format: toxicity, organism-based; conditions: in vivo, 1 min; in short: as §1
Mus musculus [24] = assay: Toxicity in mouse assessed as effect on spontaneous activity at 24 mg/kg, ip measured for 30 mins by photoresistor actometer relative to control; format: organism-based; conditions: in vivo, 0.5 h; in short: as §2
Mus musculus [25] = assay: Analgesic activity in mouse assessed as decrease in time of paw licking during phase 1 at 24 mg/kg, ip measured for 5 mins by formalin test relative to control; format: functional; set-up: scale not given: the % may be the effect or the level left; in short: as §3
Mus musculus [26] = assay: Analgesic activity in mouse assessed as decrease in time of paw licking during phase 2 at 24 mg/kg, ip measured for 15 to 30 mins by formalin test relative to control; format: functional; set-up: scale not given: the % may be the effect or the level left; in short: as §3
Mus musculus [27] = assay: Neurotoxicity in mouse assessed as motor impairment by measuring time of escaping from chimney at 24 mg/kg, ip measured for 60 secs (reference value: 8.87 +/- 1.79 secs); format: toxicity, organism-based; conditions: in vivo, 1 min; in short: as §1
HepG2 [28] = assay: Cytotoxicity against human HepG2 cells assessed as effect on cell viability at 10 to 200 uM after 24 hrs by MTT assay; format: cell-based; conditions: hepg2, 24 h
In short: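 HepG2 cells grown in MEM with 10% FBS (37 °C, 5% CO2) and seeded at 1 × 10^4. After overnight culture, doxorubicin 10–200 μM for 24 h. MTT added for 3 h, crystals dissolved, OD 570 nm. Viability is % of control ± SEM, three independent experiments.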

Mus musculus [29] = assay: Anticonvulsant activity in mouse assessed as protection against subcutaneous pentylenetetrazole-induced seizures at 50 mg/kg, ip measured for 30 mins post pentylenetetrazole challenge at 0.5 hrs after compound dosing relative to control; format: functional
[30] = Neurotoxicity in ip dosed mouse assessed as motor impairment measured after 15 mins by rotarod test; conditions: in vivo
Mus musculus [31] = assay: Anticonvulsant activity in mouse assessed as current strength required to induce tonic hind-limb extension in 50% of the animals at 2.5 mg/kg, ip by maximal electroshock seizure threshold test (reference value: 6.05 to 8.13 mA); format: functional
Mus musculus [32] = assay: Anticonvulsant activity in mouse assessed as increase in electroconvulsive threshold at 2.5 mg/kg, ip by maximal electroshock seizure threshold test relative to control; format: functional

SMILES | ED50 (Mus musculus [2]) | Time (Mus musculus [3]) | TD50 at 1 min [5] | Activity (Mus musculus [7]) | Activity (Mus musculus [8]) | Activity (Mus musculus [11]) | Activity (Mus musculus [13]) | selectivity ratio [14] | Activity (Mus musculus [15]) | Activity (Mus musculus [16]) | Activity (Mus musculus [18]) | other results
Cc1ccc(OCCOCCNC(C)CO)c(C)c1 (racemic) | 27.1 mg/kg | 1269 s | 109 mg/kg | Active | 6.76 mA | Non-Toxic | Non-Toxic | 4.02 | inactive | 117.23% | Non-Toxic | Time (Mus musculus [1]): 6 s; Activity (Mus musculus [4]): 2.31%; Activity (HepG2 [6]): Non-Toxic; Activity (Mus musculus [9]): 68.92%; Activity (Mus musculus [10]): 83.41%; Activity (HepG2 [12]): Non-Toxic; Time (Mus musculus [17]): 67.25 s; Activity (Mus musculus [19]): 0%; Activity [20]: Non-Toxic; Time (Mus musculus [21]): 575.8 s
Cc1cccc(Cl)c1OCCOCCNCC(O)c1ccccc1 (racemic) | 23.9 mg/kg | 219.6 s |  | Active | 11.09 mA | Non-Toxic | Non-Toxic | 4.3 | 56.64% | inactive | Non-Toxic | Activity (Mus musculus [22]): Non-Toxic; Activity (Mus musculus [23]): 0%; Activity (Mus musculus [24]): 44.39%; Activity (Mus musculus [25]): 8.57%; Activity (Mus musculus [26]): 8.8%; Time (Mus musculus [27]): 3.5 s
COc1cccc2c1C(=O)c1c(O)c3c(c(O)c1C2=O)C[C@@](O)(C(=O)CO)C[C@@H]3O[C@H]1C[C@H](N)[C@H](O)[C@H](C)O1 [DOXORUBICIN] |  |  |  |  |  |  |  |  |  |  |  | Activity (HepG2 [28]): Toxic
CCC1(C)CC(=O)NC1=O (stereo not drawn) [ETHOSUXIMIDE] |  | 1470 s |  |  |  |  |  |  |  | 139.06% |  | Activity (Mus musculus [29]): 123.94%
COC[C@@H](NC(C)=O)C(=O)NCc1ccccc1 [LACOSAMIDE] |  |  |  |  | >25 mA |  |  |  | >413.22% |  |  | TD50 at 0.25 h [30]: 42.5 mg/kg
O=C1NC(=O)C(c2ccccc2)(c2ccccc2)N1 [PHENYTOIN] |  |  | 68.7 mg/kg |  |  |  |  | 10.3 |  |  |  | Activity (Mus musculus [31]): 7.46 mA; Activity (Mus musculus [32]): 23.31%
